Results as given in ChEMBL document CHEMBL4130474, “Spirotriazoline oxindoles: A novel chemical scaffold with in vitro anticancer properties” (Eur J Med Chem, 2017).
The source made the active and inactive calls. The rule behind the calls is not given here.

Columns and labels:
MDA-MB-231 [1] = test: Antiproliferative activity in human MDA-MB-231 cells incubated for 72 hrs by MTT assay; assay type: functional, cell-based; conditions: MDA-MB-231, 72 h
Outline: (§1)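 Cells grown in RPMI 1640 with 10% FBS, penicillin/streptomycin; seeded at 2 × 10⁵ cells/mL, allowed to adhere 24 h, then exposed 72 h to compounds diluted in medium from DMSO stocks. MTT added after medium change, 3 h, formazan dissolved in DMSO, absorbance at 570 nm. Triplicate wells, at least 3 independent experiments; IC50 by non-linear regression.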

[2] = Potency index, ratio of IC50 for antiproliferative activity in human MDA-MB-231 cells to IC50 for antiproliferative activity in human MCF7 cells; assay type: functional
Outline: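 Ratio of MDA-MB-231 IC50 to MCF-7 IC50 from 72 h MTT assays.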

MCF7 = test: Antiproliferative activity in human MCF7 cells incubated for 72 hrs by MTT assay; assay type: functional, cell-based; conditions: MCF7, 72 h; outline: as §1
HEK-293T = test: Antiproliferative activity in human HEK293T cells incubated for 72 hrs by MTT assay; assay type: cell-based; outline: as §1
[3] = Selectivity index, ratio of IC50 for antiproliferative activity in HEK293T cells to IC50 for antiproliferative activity in human MCF7 cells; assay type: toxicity, cell-based; conditions: HEK293T cells versus MCF7 cells, read-out: Ratio IC50
Outline: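 Ratio of HEK 293T IC50 to MCF-7 IC50 from 72 h MTT assays.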

HCT-116 [4] = test: Antiproliferative activity in p53 (+/+) human HCT116 cells incubated for 72 hrs by MTS assay; assay type: functional, cell-based; conditions: HCT-116, 72 h
Outline: (§2)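 HCT116 p53(+/+) or p53(−/−) seeded at 1 × 10⁵ cells/mL, adhered 24 h, then treated 72 h with compounds diluted from DMSO stocks. Viability by MTS (CellTiter96 AQueous) with absorbance at 490 nm. Duplicate wells, three independent experiments; IC50 by non-linear regression.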

CCD-18Co [5] = test: Cytotoxicity in human CCD-18Co cells assessed as reduction in cell viability at antiproliferative IC80 (for p53 (+/+) human HCT116 cells) incubated for 72 hrs by MTS assay; assay type: cell-based
Outline: (§3)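 CCD-18Co colon fibroblasts grown in DMEM with 10% FBS, penicillin/streptomycin, Glutamax, NEAA. […] Viability by MTS, absorbance at 490 nm. Triplicate wells, at least 2 independent experiments; mean ± SEM.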

CCD-18Co [6] = test: Cytotoxicity in human CCD-18Co cells assessed as reduction in cell viability at antiproliferative IC50 (for p53 (+/+) human HCT116 cells) incubated for 72 hrs by MTS assay; assay type: cell-based; outline: as §3
HCT-116 [7] = test: Induction of cell cycle arrest in p53 (+/+) human HCT116 cells assessed as accumulation at S phase at antiproliferative IC50 level incubated for 48 hrs by propidium iodide staining based flow cytometry (reference value: 22.67%); assay type: functional
[8] = target: Tumour suppressor p53/oncoprotein Mdm2 (Homo sapiens) (UniProt P04637+Q00987); test: Inhibition of p53/MDM2 interaction (unknown origin) transfected in p53 (-/-) human HCT116 cells at 10 uM incubated for 4 hrs by Venus-based bimolecular fluorescence complementation assay
Outline: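 HCT116 p53(−/−) co-transfected with V1-p53/MDM2-V2 BiFC plasmids using Lipofectamine 2000. Medium replaced 4–6 h after transfection, then compound (final 5 and 10 µM), nutlin-3a, or matched DMSO added; transfection period 24 h. Venus fluorescence read by flow cytometry and normalized to DMSO (100%). Three experiments.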

HCT-116 [9] = test: Increase in p53 protein expression in p53 (+/+) human HCT116 cells at antiproliferative IC50 level incubated for 72 hrs by Western blot; assay type: functional, cell-based
Outline: (§4)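 Lysed in NP-40 buffer, protein measured by Bradford, separated by 8%/14% SDS-PAGE, blotted to nitrocellulose. Probed overnight at 4 °C with anti-p53 (Pab-240) and anti-MDM2 (SMP-14), then HRP secondary with chemiluminescence. Ponceau S loading control, densitometry; two experiments.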

[10] = Potency index, ratio of IC50 for antiproliferative activity in human p53 (-/-) human HCT116 cells to IC50 for antiproliferative activity in human p53 (+/+) human HCT116; assay type: functional
HCT-116 [11] = test: Antiproliferative activity in p53 (-/-) human HCT116 cells incubated for 72 hrs by MTS assay; assay type: functional, cell-based; conditions: HCT-116, 72 h; outline: as §2
[12] = Selectivity index, ratio of IC50 for antiproliferative activity in HEK293T cells to IC50 for antiproliferative activity in human p53 (+/+) human HCT116 cells; assay type: toxicity, cell-based; conditions: HEK293T cells versus p53 (+/+) HCT116 cells, read-out: Ratio IC50
HCT-116 [13] = test: Induction of cell cycle arrest in p53 (+/+) human HCT116 cells assessed as accumulation at G0/G1 phase at antiproliferative IC50 level incubated for 24 hrs by propidium iodide staining based flow cytometry (reference value: 31.87%); assay type: functional
HCT-116 [14] = test: Induction of cell cycle arrest in p53 (+/+) human HCT116 cells assessed as accumulation at G0/G1 phase at antiproliferative IC50 level incubated for 48 hrs by propidium iodide staining based flow cytometry (reference value: 50.48%); assay type: functional
HCT-116 [15] = test: Induction of apoptosis in p53 (+/+) human HCT116 cells at 2 times antiproliferative IC50 level incubated for 72 hrs by Annexin-V and 7-AAD staining based flow cytometry; assay type: functional, cell-based
Outline: (§5)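 Cells detached with Accutase and stained with Annexin V/7-AAD (Guava Nexin), 20 min at room temperature in the dark. Flow cytometry, ≥5000 events per sample; three independent experiments.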

HCT-116 [16] = test: Induction of apoptosis in p53 (+/+) human HCT116 cells assessed as increase in early apoptotic cells level at antiproliferative IC50 level incubated for 72 hrs by Annexin-V and 7-AAD staining based flow cytometry; assay type: functional; outline: as §5
HCT-116 [17] = test: Induction of cell cycle arrest in p53 (+/+) human HCT116 cells assessed as accumulation at S phase at antiproliferative IC50 level incubated for 24 hrs by propidium iodide staining based flow cytometry (reference value: 38.3%); assay type: functional
HCT-116 [18] = test: Reduction in MDM2 protein expression in p53 (+/+) human HCT116 cells at antiproliferative IC50 level incubated for 72 hrs by Western blot; assay type: functional, cell-based; outline: as §4
[19] = Selectivity index, ratio of IC50 for antiproliferative activity in HEK293T cells to IC50 for antiproliferative activity in human p53 (-/-) human HCT116 cells; assay type: toxicity, cell-based; conditions: HEK293T cells versus p53 (-/-) HCT116 cells, read-out: Ratio IC50
[20] = Potency index, ratio of IC50 for antiproliferative activity in human p53 (-/-) human HCT116 cells to IC50 for antiproliferative activity in human MDA-MB-231 cells; assay type: functional
[21] = Potency index, ratio of IC50 for antiproliferative activity in human p53 (+/+) human HCT116 cells to IC50 for antiproliferative activity in human MDA-MB-231 cells; assay type: functional
[22] = Selectivity index, ratio of IC50 for antiproliferative activity in HEK293T cells to IC50 for antiproliferative activity in human MDA-MB-231 cells; assay type: toxicity, cell-based; conditions: HEK293T cells versus MDA-MB-231 cells, read-out: Ratio IC50
Outline: (§6)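 Ratio of HEK 293T IC50 to MDA-MB-231 IC50 from 72 h MTT assays.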

[23] = Potency index, ratio of IC50 for antiproliferative activity in human MCF7 cells to IC50 for antiproliferative activity in human MDA-MB-231 cells; assay type: functional
MDA-MB-231 [24] = test: Induction of cell cycle arrest in human MDA-MB-231 cells at antiproliferative IC50 level by propidium iodide staining based flow cytometry; assay type: functional
[25] = […], ratio of IC50 for antiproliferative activity in HEK293T cells to IC50 for antiproliferative activity in human MDA-MB-231 cells; assay type: toxicity, cell-based; conditions: HEK293T cells versus MDA-MB-231 cells, read-out: Ratio IC50; outline: as §6
MDA-MB-231 [26] = test: Induction of apoptosis in human MDA-MB-231 cells assessed as increase in caspase3/7 activity at antiproliferative IC50 level incubated for 48 hrs by Caspase-Glo 3/7 Assay; assay type: functional
HCT-116 [27] = test: Induction of cell cycle arrest in p53 (+/+) human HCT116 cells assessed as accumulation at G2/M phase at antiproliferative IC50 level incubated for 24 hrs by propidium iodide staining based flow cytometry (reference value: 25.85%); assay type: functional
HCT-116 [28] = test: Induction of cell cycle arrest in p53 (+/+) human HCT116 cells assessed as accumulation at G2/M phase at antiproliferative IC50 level incubated for 48 hrs by propidium iodide staining based flow cytometry (reference value: 26.85%); assay type: functional

Sequence of Tumour suppressor p53/oncoprotein Mdm2 (Homo sapiens) (P04637 whole entry, looked up): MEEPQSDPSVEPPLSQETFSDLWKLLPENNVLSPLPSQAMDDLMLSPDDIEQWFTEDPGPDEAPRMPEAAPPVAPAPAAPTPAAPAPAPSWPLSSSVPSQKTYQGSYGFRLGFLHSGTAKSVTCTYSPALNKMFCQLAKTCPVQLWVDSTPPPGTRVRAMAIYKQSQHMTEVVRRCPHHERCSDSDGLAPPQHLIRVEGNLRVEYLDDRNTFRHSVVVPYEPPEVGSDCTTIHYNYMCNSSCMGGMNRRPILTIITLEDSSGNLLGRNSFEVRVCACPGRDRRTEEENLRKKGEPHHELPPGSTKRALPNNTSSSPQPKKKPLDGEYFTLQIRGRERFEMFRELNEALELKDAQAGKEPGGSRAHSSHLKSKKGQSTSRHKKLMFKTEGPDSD
Sequence of Tumour suppressor p53/oncoprotein Mdm2 (Homo sapiens) (Q00987 whole entry, looked up): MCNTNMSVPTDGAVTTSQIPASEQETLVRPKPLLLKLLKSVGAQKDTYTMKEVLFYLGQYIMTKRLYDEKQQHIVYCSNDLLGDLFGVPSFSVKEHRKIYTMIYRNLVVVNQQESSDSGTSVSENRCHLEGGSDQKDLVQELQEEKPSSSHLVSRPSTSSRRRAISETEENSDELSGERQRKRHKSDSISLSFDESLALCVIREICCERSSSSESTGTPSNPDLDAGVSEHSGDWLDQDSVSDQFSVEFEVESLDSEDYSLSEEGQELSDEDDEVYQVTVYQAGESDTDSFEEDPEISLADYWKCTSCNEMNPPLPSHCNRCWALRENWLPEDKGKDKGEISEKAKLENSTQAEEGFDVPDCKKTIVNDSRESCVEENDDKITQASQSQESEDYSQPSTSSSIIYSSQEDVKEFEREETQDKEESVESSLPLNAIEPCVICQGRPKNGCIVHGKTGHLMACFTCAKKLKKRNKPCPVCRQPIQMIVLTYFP

Structure (SMILES) | IC50 (MDA-MB-231 [1]) | IC50 (MCF7) | IC50 (HEK-293T) | selectivity ratio [3] | IC50 (HCT-116 [4]) | IC50 (HCT-116 [11]) | selectivity ratio [12] | selectivity ratio [19] | Ratio IC50 [20] | Ratio IC50 [21] | selectivity ratio [22] | Ratio IC50 [23] | also measured
O=C1Nc2ccc(Br)cc2[C@]12[C@@H](c1ccccc1)C(c1ccccc1)=NN2c1ccccc1 | > 100 µM | 7.3 µM | > 100 µM | > 13.7 |  |  |  |  |  |  |  |  | Ratio IC50 [2]: > 13.7
O=C1Nc2ccc(Br)cc2C12N(c1ccccc1Cl)N=C(c1cccc(Cl)c1)N2c1cccc(Cl)c1 (stereo not given) | 7.6 µM | 9.5 µM | 21.4 µM | 2.3 | 13.9 µM | 17.7 µM | 1.5 | < 2 |  |  |  |  | Activity (CCD-18Co [5]): 40%; Activity (CCD-18Co [6]): Non-Toxic; Activity (HCT-116 [7]): 33.41%; inhibition [8]: Active; Activity (HCT-116 [9]): Active; Ratio IC50 [10]: 1.3; Activity (HCT-116 [13]): 34.54%; Activity (HCT-116 [14]): 65.49%; Activity (HCT-116 [15]): Dose-dependent effect; fold change (FC) (HCT-116 [16]): 2.8; Activity (HCT-116 [17]): 42.61%; Activity (HCT-116 [18]): Active
O=C1Nc2ccc(Br)cc2C12N(c1ccccc1)N=C(c1ccccc1)N2c1ccc(F)c(Cl)c1 (stereo not given) | 4.6 µM | 11 µM | 16.6 µM | < 2 | 13.5 µM | 15.9 µM | < 2 | < 2 | >=2.4 | >=2.4 | ≥ 2.4 | >=2.4 | 
O=C1Nc2ccc(Br)cc2C12N(c1ccccc1)N=C(c1ccccc1)N2c1ccccc1 (stereo not given) | 6.7 µM | 23 µM | 56.3 µM | 2.4 to 2.5 | 22.2 µM | 22.5 µM | 2.5 | 2.5 | >=2.4 | >=2.4 | ≥ 2.4 | >=2.4 | Activity (MDA-MB-231 [24]): inactive; selectivity ratio [25]: ≥ 2.5; fold change (FC) (MDA-MB-231 [26]): 2.5
O=C1Nc2ccc(Br)cc2C12N(c1ccccc1)N=C(c1ccccc1)N2c1ccc(Cl)cc1 (stereo not given) | 5.2 µM | 16.8 µM | 21.6 µM | < 2 | 16.3 µM | 18.2 µM | < 2 | < 2 | >=2.4 | >=2.4 | ≥ 2.4 | >=2.4 | 
O=C1Nc2ccc(Cl)cc2C12N(c1ccccc1)N=C(c1ccccc1)N2c1cccc(Cl)c1 (stereo not given) | 8.9 µM | 9.8 µM | > 100 µM | 2.5 to 10.2 | 16.3 µM | 17.9 µM | 2.5 to 5.6 | 2.5 to 5.6 |  |  |  |  | Activity (CCD-18Co [5]): 40%; Activity (CCD-18Co [6]): Non-Toxic; Activity (HCT-116 [27]): 13.87%; Activity (HCT-116 [7]): 31.34%; selectivity ratio [25]: ≥ 2.5; Activity (HCT-116 [28]): 13.65%; Activity (HCT-116 [13]): 50.11%; Activity (HCT-116 [14]): 58%; Activity (HCT-116 [15]): Dose-dependent effect; fold change (FC) (HCT-116 [16]): 3.1; Activity (HCT-116 [17]): 36.42%
O=C1Nc2ccc(Br)cc2C12N(c1ccccc1)N=C(c1ccccc1)N2c1cccc(Cl)c1 (stereo not given) | 3.5 µM | 21.4 µM | 21.6 µM | < 2 | 15.7 µM | 17.8 µM | < 2 | < 2 | >=2.4 | >=2.4 | ≥ 2.4 | >=2.4 | 
